Results from ChEMBL document CHEMBL1155633, “New lignan glycosides with potent antiinflammatory effect, isolated from Justicia ciliata” (J Nat Prod, 2000).
The source made the active and inactive calls. No cut-off for these calls is given here.

Key:
[1] = Antiinflammatory activity against mouse […] cells assessed as inhibition of LPS-induced nitrite accumulation at 1 mM treated 1 hr before LPS challenge assessed after 24 hrs; format: functional
Summary of the method: (§1)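 RAW 264.7 cells in DMEM with 5% FCS seeded at 2×10^5 cells/well and allowed to adhere overnight. Pretreated 1 h at 37 °C with compound or 0.5% DMSO (final), then stimulated with 1 μg mL⁻¹ E. coli 0111:B4 LPS for 24 h. Medium nitrite measured by Griess reaction (absorbance 550 nm) using an NaNO₂ standard curve. Mean ± s.e.m., n=3.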

[2] = Antiinflammatory activity against mouse […] cells assessed as inhibition of LPS-induced nitrite accumulation at 0.3 mM treated 1 hr before LPS challenge assessed after 24 hrs; format: functional; summary of the method: as §1
[3] = Antiinflammatory activity against mouse […] cells assessed as inhibition of LPS-induced nitrite accumulation at 0.1 mM treated 1 hr before LPS challenge assessed after 24 hrs; format: functional; summary of the method: as §1
[4] = Antiinflammatory activity against mouse […] cells assessed as inhibition of LPS-induced nitrite accumulation treated 1 hr before LPS challenge assessed after 24 hrs; format: functional, cell-based
Summary of the method: (§2)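 RAW 264.7 macrophages were plated at 2×10^5 cells/well in DMEM with 5% FCS and adhered overnight. They were pretreated 1 h at 37 °C with compound or 0.5% DMSO vehicle, then stimulated with E. coli 0111:B4 LPS 1 μg/mL for 24 h. Medium nitrite was read by Griess reaction (10 min at RT, A550) against an NaNO₂ standard. Mean ± s.e.m., n=3; IC50 from concentration–response.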

[5] = test system: N9; assay: Antiinflammatory activity against mouse N9 cells assessed as inhibition of LPS/IFN-gamma-induced nitrite accumulation treated 1 hr before LPS challenge assessed after 24 hrs
[6] = Antiinflammatory activity against mouse […] cells assessed as inhibition of LPS-induced nitrite accumulation at 30 uM treated 1 hr before LPS challenge assessed after 24 hrs; format: functional; summary of the method: as §2
[7] = species on record: Mus musculus; assay: Antiinflammatory activity against mouse […] cells assessed as inhibition of LPS-induced TNFalpha generation treated 1 hr before LPS challenge assessed after 24 hrs; format: functional, cell-based
Summary of the method: (§3)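 TNF-α release assay. Cells were pretreated with compound at 37 °C for 1 h and then stimulated for 24 h. N9 microglia were in Iscove's medium with 2% heat-inactivated FCS at 8×10^4 cells/well and were stimulated with LPS 10 μg/mL. RAW 264.7 cells were in DMEM with 5% FCS at 2×10^5 cells/well and were stimulated with LPS 1 μg/mL. Medium was stored at -70 °C until assay.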

[8] = Antiinflammatory activity against mouse […] cells assessed as inhibition of LPS-induced nitrite accumulation at 10 uM treated 1 hr before LPS challenge assessed after 24 hrs; format: functional; summary of the method: as §2
[9] = test system: N9; assay: Antiinflammatory activity against mouse N9 cells assessed as inhibition of LPS/IFN-gamma-induced TNFalpha generation treated 1 hr before LPS challenge assessed after 24 hrs; format: functional, cell-based; summary of the method: as §3
[10] = Antiinflammatory activity against mouse […] cells assessed as inhibition of LPS-induced nitrite accumulation at 3 uM treated 1 hr before LPS challenge assessed after 24 hrs; format: functional; summary of the method: as §2
[11] = test system: N9; assay: Antiinflammatory activity against mouse N9 cells assessed as inhibition of LPS/IFN-gamma-induced nitrite accumulation at 30 uM treated 1 hr before LPS challenge assessed after 24 hrs
[12] = test system: N9; assay: Antiinflammatory activity against mouse N9 cells assessed as inhibition of LPS/IFN-gamma-induced nitrite accumulation at 10 uM treated 1 hr before LPS challenge assessed after 24 hrs

COC(=O)[C@@H](N)CCCNC(=N)N[N+](=O)[O-] [L-NAME]
inhibition at 1000 µM [1]: 6.6%
inhibition at 300 µM [2]: 15.6%
inhibition at 100 µM [3]: 16.8%
IC50 [4]: 510 µM
IC50 [5]: 630 µM

COc1cc2c(O[C@@H]3OC[C@](O)(CO[C@@H]4OC[C@@H](O)[C@H](O)[C@H]4O)[C@H]3O[C@@H]3OC[C@H](O)[C@H](O[C@@H]4OC[C@](O)(CO)[C@H]4O)[C@H]3O)c3c(c(-c4ccc5c(c4)OCO5)c2cc1OC)C(=O)OC3 [CILIATOSIDE B]
inhibition at 30 µM [6]: 12.4%
Activity [7]: inactive
inhibition at 10 µM [8]: 20.5%
Activity [9]: inactive
inhibition at 3 µM [10]: 20.7%
inhibition at 30 µM [11]: 36.5%
IC50 [4]: 29.4 µM
inhibition at 10 µM [12]: 42.8%

COc1cc2c(O[C@@H]3OC[C@](O)(CO[C@@H]4OC[C@@H](O)[C@H](O)[C@H]4O)[C@H]3O[C@@H]3OC[C@H](O)[C@H](O)[C@H]3O)c3c(c(-c4ccc5c(c4)OCO5)c2cc1OC)C(=O)OC3 [CILIATOSIDE A]
inhibition at 30 µM [6]: 11.9%
Activity [7]: inactive
inhibition at 10 µM [8]: 18.7%
Activity [9]: inactive
inhibition at 3 µM [10]: 22%
inhibition at 30 µM [11]: 37.9%
IC50 [4]: 27.1 µM
inhibition at 10 µM [12]: 46.7%
